From ChEMBL document CHEMBL1269008, “Electron density guided fragment-based lead discovery of ketohexokinase inhibitors” (J Med Chem, 2010) come the findings set out here.

In brackets after ≈: the same amount, converted by molar mass.

Series [1] can be described thus: Aqueous solubility of the compound in phosphate buffered saline at pH 2. The format is physicochemical.
Series [2] deals with 5-hydroxytryptamine receptor 2B (Homo sapiens) (UniProt P41595). The series is described as follows: Inhibition of 5HT2B at 10 uM.
Another series addresses T1, Cytochrome P450 1A2 (Homo sapiens, UniProt P05177).
T1 sequence (P05177 whole entry): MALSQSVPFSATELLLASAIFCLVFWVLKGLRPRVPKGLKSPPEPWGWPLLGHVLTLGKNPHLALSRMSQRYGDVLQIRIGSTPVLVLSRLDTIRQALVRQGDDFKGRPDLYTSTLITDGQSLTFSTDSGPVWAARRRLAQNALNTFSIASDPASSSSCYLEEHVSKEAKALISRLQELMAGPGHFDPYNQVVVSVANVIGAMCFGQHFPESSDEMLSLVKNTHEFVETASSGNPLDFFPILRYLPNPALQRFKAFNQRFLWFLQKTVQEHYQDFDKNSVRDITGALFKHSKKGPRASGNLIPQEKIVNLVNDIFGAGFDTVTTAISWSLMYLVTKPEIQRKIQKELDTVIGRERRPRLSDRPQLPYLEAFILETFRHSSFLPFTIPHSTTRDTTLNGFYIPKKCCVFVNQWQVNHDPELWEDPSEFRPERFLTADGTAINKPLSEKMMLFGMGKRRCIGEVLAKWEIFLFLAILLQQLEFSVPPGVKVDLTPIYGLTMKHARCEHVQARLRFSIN
In words: Inhibition of human recombinant CYP1A2. The format is ADME.

Series [3] is described as follows: Aqueous solubility of the compound in water. The format is physicochemical.
Series [4] deals with T2, 5-hydroxytryptamine receptor 1A (Homo sapiens) (UniProt P08908).
T2 sequence (whole entry): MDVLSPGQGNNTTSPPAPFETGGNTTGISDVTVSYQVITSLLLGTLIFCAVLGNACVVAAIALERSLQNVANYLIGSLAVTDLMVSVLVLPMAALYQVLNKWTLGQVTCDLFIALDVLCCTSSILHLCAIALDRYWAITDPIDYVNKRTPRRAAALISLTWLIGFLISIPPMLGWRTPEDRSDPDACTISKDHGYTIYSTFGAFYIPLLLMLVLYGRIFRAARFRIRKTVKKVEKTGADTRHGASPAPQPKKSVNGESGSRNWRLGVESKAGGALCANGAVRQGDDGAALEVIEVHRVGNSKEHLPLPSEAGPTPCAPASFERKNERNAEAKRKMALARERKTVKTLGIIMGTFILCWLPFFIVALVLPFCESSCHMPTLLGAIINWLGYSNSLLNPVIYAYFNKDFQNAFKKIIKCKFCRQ
In words: Inhibition of 5HT1A at 10 uM.

The target in the next series is Cytochrome P450 3A4 (Homo sapiens, UniProt P08684). The series is described as follows: Inhibition of human recombinant CYP3A4. The series is classed as ADME.
A short description of series [5]: Metabolic stability in human liver microsomes after 10 mins. The series is classed as ADME, Microsome. Particulars: read-out: Stability. On the technique in general: Liver microsomes are vesicles of endoplasmic reticulum, rich in cytochrome P450 enzymes.
Another series has as its target Cytochrome P450 2C9 (Homo sapiens, UniProt P11712). The series is described as follows: Inhibition of human recombinant CYP2C9. The series is classed as ADME.
Series [6] can be described thus: Permeability from apical to basolateral side of human Caco-2 cells. The series is classed as ADME, cell-based. An outline of the steps:
(§1)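 Caco-2 monolayers cultured 21 days on Transwells. Compound at 10 μM in HBSS with 25 mM HEPES pH 7.4, added to the apical or basolateral side. Lucifer Yellow in donor buffer checked monolayer integrity. After 1 h at 37 °C, both chambers were sampled into acetonitrile with internal standard and measured by LC-MS/MS to calculate Papp.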

A short description of series [7]: Aqueous solubility of the compound in […]. The series is classed as physicochemical.
Series [8] can be described thus: Metabolic stability in rat liver microsomes after 10 mins. The format is ADME, Microsome. Particulars: read-out: Stability.
The nature of series [9]: Cmax in Sprague-Dawley rat at 10 mg/kg, po. The note with it: in vivo. More on the design: dose 10 mg/kg, route oral. The format is ADME, organism-based. The method, boiled down: (§2)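 Male SPF Sprague-Dawley rats (~250 g), n=4. HCl salt dissolved in 20% HPBCD, adjusted to pH 4.5 with NaOH. 10 mg/kg by gastric intubation. Blood sampled at 0.5, 1, 2, 4, 8 and 24 h. Parameters derived from each animal's plasma concentration-time profile by limited PK analysis.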

A short description of series [10]: Clearance in Sprague-Dawley rat at 2 mg/kg, iv and 10 mg/kg, po. The series is classed as ADME, organism-based. The note with it: in vivo. The method, boiled down:
(§3)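 Male SPF Sprague-Dawley rats (~250 g), n=4, vehicle 20% HPBCD at pH 4.5. Dosing was 2.0 mg/kg iv into the jugular vein, with blood taken at 7 and 20 min and 1, 2, 4, 8 and 24 h. Oral arm was 10 mg/kg by gastric intubation. Parameters came from each animal's plasma profile.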

Another series has as its target Cytochrome P450 2D6 (Homo sapiens, UniProt P10635). The series is described as follows: Inhibition of human recombinant CYP2D6. The series is classed as ADME.
Series [11] is described as follows: Oral bioavailability in Sprague-Dawley rat at 10 mg/kg. The format is ADME, organism-based. The note with it: in vivo. An outline of the steps: as §2
The target in series [12] is 5-hydroxytryptamine receptor 7 (Homo sapiens) (UniProt P34969). The series is described as follows: Inhibition of 5HT7 at 10 uM.
The nature of series [13]: Volume of distribution in Sprague-Dawley rat at 2 mg/kg, iv and 10 mg/kg, po. The series is classed as ADME, organism-based. The note with it: in vivo. An outline of the steps:
as §3

Series [14] in a line: AUClast in Sprague-Dawley rat at 10 mg/kg, po. The note with it: plasma. The series is classed as ADME, organism-based. More on the design: time 0 - last, dose 10 mg/kg, route oral. The method, boiled down: as §2
Series [15] can be described thus: Inhibition of PKA at 10 uM. An outline of the steps:
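Commercial panel of 200 protein kinases, with compound at 10 μM and ATP at 10 μM. Percent inhibition is from a single concentration.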

In the next series the target is Cytochrome P450 2C19 (Homo sapiens, UniProt P33261). The series is described as follows: Inhibition of human recombinant CYP2C19. The series is classed as ADME.
Series [16] can be described thus: Aqueous solubility of the compound in phosphate buffered saline at pH 7.4. The format is physicochemical.
Series [17] can be described thus: Permeability from basolateral to apical side of human Caco-2 cells. The series is classed as ADME, cell-based. The method, boiled down: as §1
In general terms: Caco-2 monolayers are a common model of the intestinal barrier.

Sequence of 5-hydroxytryptamine receptor 2B (Homo sapiens) (P41595 whole entry): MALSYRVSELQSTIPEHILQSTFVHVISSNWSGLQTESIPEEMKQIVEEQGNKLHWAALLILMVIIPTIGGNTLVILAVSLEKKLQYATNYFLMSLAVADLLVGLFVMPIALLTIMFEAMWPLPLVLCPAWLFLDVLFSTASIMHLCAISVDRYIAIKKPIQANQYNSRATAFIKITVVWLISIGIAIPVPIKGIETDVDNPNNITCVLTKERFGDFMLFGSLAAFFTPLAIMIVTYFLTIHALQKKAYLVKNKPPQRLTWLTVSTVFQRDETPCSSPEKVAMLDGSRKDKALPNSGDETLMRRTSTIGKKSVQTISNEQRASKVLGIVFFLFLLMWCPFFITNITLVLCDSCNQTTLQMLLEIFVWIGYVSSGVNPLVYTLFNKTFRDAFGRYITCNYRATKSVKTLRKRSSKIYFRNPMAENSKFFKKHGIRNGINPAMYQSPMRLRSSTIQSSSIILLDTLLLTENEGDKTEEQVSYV
Sequence of 5-hydroxytryptamine receptor 7 (Homo sapiens) (P34969 whole entry): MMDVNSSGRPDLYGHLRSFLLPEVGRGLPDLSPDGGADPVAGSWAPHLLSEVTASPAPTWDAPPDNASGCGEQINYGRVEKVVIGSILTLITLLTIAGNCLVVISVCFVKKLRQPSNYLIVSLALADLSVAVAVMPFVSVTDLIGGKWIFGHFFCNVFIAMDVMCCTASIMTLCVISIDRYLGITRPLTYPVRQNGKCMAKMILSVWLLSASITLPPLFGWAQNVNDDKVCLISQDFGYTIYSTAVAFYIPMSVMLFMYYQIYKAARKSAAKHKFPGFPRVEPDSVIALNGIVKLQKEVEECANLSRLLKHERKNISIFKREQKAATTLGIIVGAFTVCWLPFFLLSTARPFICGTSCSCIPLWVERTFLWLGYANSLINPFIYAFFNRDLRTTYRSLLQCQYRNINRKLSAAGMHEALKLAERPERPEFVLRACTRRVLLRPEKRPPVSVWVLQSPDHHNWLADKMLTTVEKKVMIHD
Sequence of Cytochrome P450 3A4 (P08684 whole entry): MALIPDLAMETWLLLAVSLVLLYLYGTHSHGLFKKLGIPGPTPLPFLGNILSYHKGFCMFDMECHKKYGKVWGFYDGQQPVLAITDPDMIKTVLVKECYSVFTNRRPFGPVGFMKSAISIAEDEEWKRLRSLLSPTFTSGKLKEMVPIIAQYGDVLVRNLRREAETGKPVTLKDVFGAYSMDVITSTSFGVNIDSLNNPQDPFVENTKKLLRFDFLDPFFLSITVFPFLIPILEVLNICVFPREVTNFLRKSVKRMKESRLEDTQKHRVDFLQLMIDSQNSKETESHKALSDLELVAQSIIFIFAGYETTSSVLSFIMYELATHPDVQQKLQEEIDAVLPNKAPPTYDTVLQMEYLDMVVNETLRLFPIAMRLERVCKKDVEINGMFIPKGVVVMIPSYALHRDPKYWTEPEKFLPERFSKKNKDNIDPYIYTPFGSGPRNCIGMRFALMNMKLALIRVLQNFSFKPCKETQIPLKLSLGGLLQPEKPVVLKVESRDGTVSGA
Sequence of Cytochrome P450 2C19 (P33261 whole entry): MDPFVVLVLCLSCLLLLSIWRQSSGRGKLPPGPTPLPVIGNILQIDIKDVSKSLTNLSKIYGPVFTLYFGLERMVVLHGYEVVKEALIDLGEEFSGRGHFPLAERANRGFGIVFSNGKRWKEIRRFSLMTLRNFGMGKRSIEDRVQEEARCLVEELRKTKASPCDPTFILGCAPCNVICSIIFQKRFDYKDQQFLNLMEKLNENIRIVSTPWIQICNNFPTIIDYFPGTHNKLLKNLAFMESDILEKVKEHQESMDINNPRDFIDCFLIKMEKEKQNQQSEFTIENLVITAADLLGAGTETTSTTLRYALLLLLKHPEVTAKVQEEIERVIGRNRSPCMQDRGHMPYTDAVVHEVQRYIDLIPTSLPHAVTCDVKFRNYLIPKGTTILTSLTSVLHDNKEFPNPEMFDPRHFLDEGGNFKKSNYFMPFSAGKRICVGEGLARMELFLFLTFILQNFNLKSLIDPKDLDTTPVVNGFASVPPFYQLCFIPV
Sequence of Cytochrome P450 2C9 (P11712 whole entry): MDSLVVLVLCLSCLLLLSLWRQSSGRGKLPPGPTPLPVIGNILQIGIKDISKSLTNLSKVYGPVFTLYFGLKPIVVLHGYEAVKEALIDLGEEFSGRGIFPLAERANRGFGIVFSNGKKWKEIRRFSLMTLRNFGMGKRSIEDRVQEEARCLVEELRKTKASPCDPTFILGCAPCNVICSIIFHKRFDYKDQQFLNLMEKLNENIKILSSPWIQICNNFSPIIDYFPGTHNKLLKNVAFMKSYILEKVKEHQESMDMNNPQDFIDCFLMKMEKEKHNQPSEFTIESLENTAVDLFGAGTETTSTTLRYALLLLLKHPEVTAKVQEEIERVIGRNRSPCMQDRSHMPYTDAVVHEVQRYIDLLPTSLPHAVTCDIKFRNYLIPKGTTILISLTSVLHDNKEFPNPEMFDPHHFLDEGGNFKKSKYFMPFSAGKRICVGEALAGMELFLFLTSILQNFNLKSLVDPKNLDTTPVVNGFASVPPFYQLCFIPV
Sequence of Cytochrome P450 2D6 (P10635 whole entry): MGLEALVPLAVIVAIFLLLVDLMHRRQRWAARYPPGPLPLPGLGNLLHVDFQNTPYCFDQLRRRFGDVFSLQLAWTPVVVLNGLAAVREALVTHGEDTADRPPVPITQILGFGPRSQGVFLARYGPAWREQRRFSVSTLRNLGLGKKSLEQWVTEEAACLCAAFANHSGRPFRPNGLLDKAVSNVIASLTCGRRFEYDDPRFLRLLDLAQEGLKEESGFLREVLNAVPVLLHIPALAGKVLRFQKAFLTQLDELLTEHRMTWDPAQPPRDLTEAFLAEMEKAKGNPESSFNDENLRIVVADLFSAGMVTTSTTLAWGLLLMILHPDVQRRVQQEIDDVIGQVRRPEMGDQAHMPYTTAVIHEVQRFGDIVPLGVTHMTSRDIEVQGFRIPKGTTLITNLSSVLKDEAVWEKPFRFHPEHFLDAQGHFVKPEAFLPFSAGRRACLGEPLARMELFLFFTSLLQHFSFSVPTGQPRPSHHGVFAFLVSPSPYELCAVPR

For the molecule `CSc1nn(-c2ccccc2)c2cc(NC(=O)C3CCNCC3)ccc12`, the solubility (in general, the dissolved amount per volume that the medium holds) in series [1] was found to be 35.3 µM (≈ 12.9 µg/mL); in series [3], 40.7 µM (≈ 14.9 µg/mL); in [7] it was 40 µM (≈ 14.7 µg/mL); in series [16], 45.2 µM (≈ 16.6 µg/mL). Further, the inhibition – broadly, how much of the control response was suppressed – in [2] is 91%; in [4], 83%; in [12] it was 95%; in [15], 99%. Also, the IC50 on Cytochrome P450 1A2, on Cytochrome P450 3A4, at Cytochrome P450 2C9, on Cytochrome P450 2D6 and on Cytochrome P450 2C19 was > 10 µM in each case. The remaining at 10 min in series [5] turned out to be 96%; in [8], 95%. In series [6], the Papp A→B (usually how fast a substance crosses the layer from the apical side) came to 1.65 ×10⁻⁶ cm/s. Also, the Cmax (commonly the maximum level reached in the sampled fluid or tissue) in series [9] came to 529 ng/mL. Besides, the clearance in [10] came out at 11.6 mL/min/kg. The bioavailability (commonly dose-corrected exposure relative to a reference, in per cent) in [11] was 75.4%. In series [13], this molecule came in with a Vd of 8.53 L/kg. Besides, in series [14], the AUC(0-t) (commonly exposure summed from dosing to a finite time, without extrapolation to infinity) was found to be 9030 ng·h/mL. In series [17], the Papp B→A (as a rule, the apparent permeability from the basolateral to the apical side of a cell layer) came out at 9.47 ×10⁻⁶ cm/s.
